Experimental data reported in ChEMBL document CHEMBL3853307, “Anti-inflammatory Effect of Methyl Gallate on Experimental Arthritis: Inhibition of Neutrophil Recruitment, Production of Inflammatory Mediators, and Activation of Macrophages” (J Nat Prod, 2016).
Calls of active or inactive are those of the source. The rule behind the calls is not given here.

Key:
[1] = system: J774.A1; experiment: Antiinflammatory activity in mouse J774A.1 cells assessed as inhibition of zymosan and IFNgamma-induced COX2 expression at 1 uM preincubated for 1 hr followed by zymosan and IFNgamma addition measured after 24 hrs by Western blot analysis; format: functional, cell-based
How it was run: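 J774A.1 cells in six-well plates pretreated 1 h (0.1−10 μM) before zymosan (10 μg per 10^5 cells) and/or IFN-γ (25 U/mL) for 24 h. Lysates (Tris/NaCl/MgCl2/0.5% NP40 with protease inhibitors); 30 μg protein run on 7.5% SDS-PAGE, transferred to PVDF, probed for COX-2, iNOS and α-tubulin.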

[2] = system: Mus musculus; experiment: Antiinflammatory activity in C57BL/6 mouse assessed as inhibition of zymosan-induced mononuclear cells migration in articular cavity at 10 mg/kg, ip administered 1 hr prior to zymosan challenge measured at 6 to 24 hrs; format: functional, organism-based
How it was run: (§1)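 Male C57BL/6 mice, fasted overnight, dosed orally (vehicle saline/water, 200 μL) or i.p. 1 h before zymosan (500 μg in 25 μL saline, i.a., left knee). Knee swelling measured as change in transverse diameter from basal by digital caliper (mm). Synovial washes (PBS/EDTA) counted on a particle counter; differentials from May-Grünwald-Giemsa cytospins, cells ×10^5/cavity. Sampled at 6 and/or 24 h; seven mice/group.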

[3] = system: Mus musculus; experiment: Antiinflammatory activity in C57BL/6 mouse assessed as inhibition of zymosan-induced neutrophil migration in articular cavity at 10 mg/kg, ip administered 1 hr prior to zymosan challenge measured at 6 to 24 hrs; format: functional, organism-based; how it was run: as §1
[4] = system: Mus musculus; experiment: Antiinflammatory activity in C57BL/6 mouse assessed as inhibition of zymosan-induced infiltration of inflammatory cells into synovial tissue at 10 mg/kg, ip administered 1 hr prior to zymosan challenge measured at 6 to 24 hrs by hematoxylin and eosin staining-based optical microscopy; format: functional, organism-based
How it was run: (§2)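 Mice dosed orally or i.p. 1 h before i.a. zymosan (500 μg/cavity) or saline. Whole knees taken at 6 and 24 h from six mice, fixed in 10% formalin 48 h, decalcified in 10% EDTA/PBS 1−2 weeks, paraffin-embedded. 5 μm sections H&E-stained and examined by light microscopy. Parameter scores summed into an arthritis index; means ± SEM, two experiments.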

[5] = system: Mus musculus; experiment: Antiinflammatory activity in C57BL/6 mouse assessed as inhibition of zymosan-induced bleeding in synovial tissue at 10 mg/kg, ip administered 1 hr prior to zymosan challenge measured at 6 to 24 hrs by hematoxylin and eosin staining-based optical microscopy; format: functional, organism-based; how it was run: as §2
[6] = system: Mus musculus; experiment: Antiinflammatory activity in C57BL/6 mouse assessed as inhibition of zymosan-induced knee joint edema formation at 10 mg/kg, ip administered 1 hr prior to zymosan challenge measured at 6 hrs relative to control; format: functional; details: C57BL/6, Knee joint; how it was run: as §1
[7] = system: J774.A1; experiment: Antiinflammatory activity in mouse J774A.1 cells assessed as inhibition of zymosan and IFNgamma-induced nitric oxide production at 1 uM preincubated for 1 hr followed by zymosan and IFNgamma addition measured after 24 hrs by colorimetric Griess test; format: functional, cell-based
How it was run: (§3)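 J774A.1 macrophages (1 × 10^5/well, RPMI/10% FBS) adhered 24 h, preincubated 1 h with compound (0.1−10 μM) or dexamethasone (1 μM), then stimulated with zymosan (10 μg per 10^5 cells) and/or IFN-γ (25 U/mL) for 24 h. Supernatant IL-6 by sandwich ELISA; nitrite by Griess reaction at 540 nm. Quadruplicate wells, two experiments.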

[8] = system: Mus musculus; experiment: Antiinflammatory activity in C57BL/6 mouse assessed as inhibition of zymosan-induced knee joint edema formation at 10 mg/kg, ip administered 1 hr prior to zymosan challenge measured at 24 hrs relative to control; format: functional; details: C57BL/6, Knee joint; how it was run: as §1
[9] = system: Mus musculus; experiment: Antiinflammatory activity in C57BL/6 mouse assessed as inhibition of zymosan-induced total leukocyte accumulation in articular cavity at 10 mg/kg, ip administered 1 hr prior to zymosan challenge measured at 6 to 24 hrs; format: functional, organism-based; how it was run: as §1
[10] = system: Mus musculus; experiment: Antiinflammatory activity in C57BL/6 mouse assessed as inhibition of zymosan-induced TNFalpha production in cell-free supernatant of knee joint synovial washes at 10 mg/kg, ip administered 1 hr prior to zymosan challenge measured at 6 to 24 hrs by sandwich ELISA method; format: functional, organism-based
How it was run: (§4)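 Male C57BL/6 mice (18−22 g), fasted overnight, dosed orally (in filtered water, 200 μL) or i.p. 1 h before i.a. zymosan (500 μg in 25 μL saline) into left knee; contralateral knee got vehicle. Synovial cavity washed twice with 150 μL PBS/10 mM EDTA at 6 and 24 h; washes spun 400g 10 min, 4 °C. Cytokines measured by sandwich ELISA, LTB4/PGE2 by EIA (pg/mL); six mice/group, two experiments.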

[11] = system: Mus musculus; experiment: Antiinflammatory activity in C57BL/6 mouse assessed as inhibition of zymosan-induced PGE2 production in cell-free supernatant of knee joint synovial washes at 10 mg/kg, ip administered 1 hr prior to zymosan challenge measured at 6 to 24 hrs by immunosorbent assay; format: functional, organism-based; how it was run: as §4
[12] = system: Mus musculus; experiment: Antiinflammatory activity in C57BL/6 mouse assessed as inhibition of zymosan-induced IL-1beta production in cell-free supernatant of knee joint synovial washes at 10 mg/kg, ip administered 1 hr prior to zymosan challenge measured at 6 to 24 hrs by sandwich ELISA method; format: functional, organism-based; how it was run: as §4
[13] = system: J774.A1; experiment: Antiinflammatory activity in mouse J774A.1 cells assessed as inhibition of zymosan and IFNgamma-induced IL6 production in cell-free supernatant at 1 uM preincubated for 1 hr followed by zymosan and IFNgamma addition measured after 24 hrs by sandwich ELISA; format: functional, cell-based; how it was run: as §3
[14] = system: Mus musculus; experiment: Antiinflammatory activity in C57BL/6 mouse assessed as inhibition of zymosan-induced CXCL1/KC production in cell-free supernatant of knee joint synovial washes at 10 mg/kg, ip administered 1 hr prior to zymosan challenge measured at 6 to 24 hrs by sandwich ELISA method; format: functional, organism-based; how it was run: as §4
[15] = system: Neutrophil; experiment: Antiinflammatory activity in C57BL/6 mouse neutrophils assessed as inhibition of CXCL1/KC-induced neutrophil chemotaxis at 50 nM preincubated for 1 hr followed by CXCL1/KC-induction measured after 1 hr by Wright-Giemsa staining-based light microscopic method; format: functional, cell-based
How it was run: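 Bone marrow neutrophils from C57BL/6 femurs, purified on a 65%/72% Percoll gradient (~85−90% purity). 10^5 cells preincubated 1 h with compound or medium, then placed in a 48-well Boyden chamber over CXCL-1/KC (250 nM) across a 5 μm polycarbonate filter, 60 min at 37 °C, 5% CO2. Filter Wright-Giemsa stained; migrated cells counted in 15 fields; quadruplicate wells.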

[16] = system: Mus musculus; experiment: Antiinflammatory activity in C57BL/6 mouse assessed as inhibition of zymosan-induced arthritis score at 10 mg/kg, ip administered 1 hr prior to zymosan challenge measured at 6 to 24 hrs by hematoxylin and eosin staining-based optical microscopy; format: functional, organism-based; how it was run: as §2
[17] = system: Mus musculus; experiment: Antiinflammatory activity in C57BL/6 mouse assessed as inhibition of zymosan-induced synovial hyperplasia at 10 mg/kg, ip administered 1 hr prior to zymosan challenge measured at 6 to 24 hrs by hematoxylin and eosin staining-based optical microscopy; format: functional, organism-based; how it was run: as §2
[18] = system: Mus musculus; experiment: Antiinflammatory activity in C57BL/6 mouse assessed as inhibition of zymosan-induced LTB4 production in cell-free supernatant of knee joint synovial washes at 10 mg/kg, ip administered 1 hr prior to zymosan challenge measured at 6 to 24 hrs by immunosorbent assay; format: functional, organism-based; how it was run: as §4
[19] = system: Mus musculus; experiment: Antiinflammatory activity in C57BL/6 mouse assessed as inhibition of zymosan-induced IL6 production in cell-free supernatant of knee joint synovial washes at 10 mg/kg, ip administered 1 hr prior to zymosan challenge measured at 6 to 24 hrs by sandwich ELISA method; format: functional, organism-based; how it was run: as §4

C[C@@H]1C[C@H]2[C@@H]3CCC4=CC(=O)C=C[C@]4(C)[C@@]3(F)[C@@H](O)C[C@]2(C)[C@@]1(O)C(=O)CO [DEXAMETHASONE]
inhibition [1]: Active
inhibition [2]: Active
inhibition [3]: Active
inhibition [4]: Active
inhibition [5]: Active
inhibition in vivo at 10 mg/kg [6]: 42%
inhibition [7]: Active
inhibition in vivo at 10 mg/kg [8]: 48%
inhibition [9]: Active
inhibition [10]: Active
inhibition [11]: Active
inhibition [12]: Active
inhibition [13]: Active
inhibition [14]: Active
inhibition [15]: Active
inhibition [16]: Active
inhibition [17]: Active
inhibition [18]: Active
inhibition [19]: Active
